# Test results: ChEMBL document CHEMBL1137254, “Structurally simple, potent, Plasmodium selective farnesyltransferase inhibitors that arrest the growth of malaria parasites” (J Med Chem, 2006)
# Columns and labels:
# [1] = target: T1, Protein farnesyltransferase (PFT) (Plasmodium falciparum) (UniProt Q5EI73+Q5EI74); assay: Inhibition of Plasmodium falciparum PFT at 5 nM
# [2] = target: T1, Protein farnesyltransferase (PFT) (Plasmodium falciparum); assay: Inhibition of Plasmodium falciparum PFT at 50 nM
# [3] = target: T2, Protein farnesyltransferase (PFT) (Plasmodium falciparum, UniProt Q5EI73+Q5EI74); assay: Inhibition of Plasmodium falciparum PFT; type: protein-complex assay
# T2 sequence (Q5EI73 whole entry): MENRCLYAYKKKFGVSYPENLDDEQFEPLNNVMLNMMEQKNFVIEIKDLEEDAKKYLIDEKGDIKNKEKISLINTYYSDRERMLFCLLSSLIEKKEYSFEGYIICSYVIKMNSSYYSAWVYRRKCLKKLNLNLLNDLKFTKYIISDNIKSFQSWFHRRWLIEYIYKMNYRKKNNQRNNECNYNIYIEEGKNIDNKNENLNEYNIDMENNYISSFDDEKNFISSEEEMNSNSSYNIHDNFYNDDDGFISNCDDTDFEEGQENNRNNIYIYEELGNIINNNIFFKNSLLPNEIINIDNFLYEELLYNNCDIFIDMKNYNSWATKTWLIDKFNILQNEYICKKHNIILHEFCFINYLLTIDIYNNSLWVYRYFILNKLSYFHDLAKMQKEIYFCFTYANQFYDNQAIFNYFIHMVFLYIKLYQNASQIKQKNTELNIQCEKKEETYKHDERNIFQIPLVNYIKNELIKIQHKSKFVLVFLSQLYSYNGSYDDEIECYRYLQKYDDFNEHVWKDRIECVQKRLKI
# T2 sequence (Q5EI74 whole entry): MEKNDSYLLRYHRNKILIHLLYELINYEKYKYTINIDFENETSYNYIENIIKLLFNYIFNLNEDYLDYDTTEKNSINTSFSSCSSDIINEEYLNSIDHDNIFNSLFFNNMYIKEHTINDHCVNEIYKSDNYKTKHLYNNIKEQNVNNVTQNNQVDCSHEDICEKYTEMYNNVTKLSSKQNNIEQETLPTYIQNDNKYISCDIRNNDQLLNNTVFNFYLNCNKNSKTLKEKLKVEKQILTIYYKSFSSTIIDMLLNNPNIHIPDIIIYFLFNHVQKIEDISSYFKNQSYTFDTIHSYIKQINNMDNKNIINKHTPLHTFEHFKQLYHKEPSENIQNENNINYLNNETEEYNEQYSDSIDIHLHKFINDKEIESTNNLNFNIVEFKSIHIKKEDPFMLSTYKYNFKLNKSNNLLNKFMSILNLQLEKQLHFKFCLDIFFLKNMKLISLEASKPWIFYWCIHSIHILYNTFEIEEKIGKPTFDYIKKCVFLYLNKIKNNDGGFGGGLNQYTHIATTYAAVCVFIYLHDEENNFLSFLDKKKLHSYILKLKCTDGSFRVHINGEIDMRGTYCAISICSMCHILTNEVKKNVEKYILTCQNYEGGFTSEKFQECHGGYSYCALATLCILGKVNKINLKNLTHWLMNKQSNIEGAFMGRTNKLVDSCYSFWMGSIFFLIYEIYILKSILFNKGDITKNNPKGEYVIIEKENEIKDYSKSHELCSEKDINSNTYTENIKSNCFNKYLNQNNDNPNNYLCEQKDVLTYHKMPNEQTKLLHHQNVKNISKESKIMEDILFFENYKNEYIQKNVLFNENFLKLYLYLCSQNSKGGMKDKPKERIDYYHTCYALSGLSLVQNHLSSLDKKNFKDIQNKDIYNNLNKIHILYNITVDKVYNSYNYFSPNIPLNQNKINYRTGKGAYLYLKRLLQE
# [4] = tested on: Plasmodium falciparum; assay: Inhibition of Plasmodium falciparum K1 growth as reduced [3H]hypoxanthine incorporation; type: functional; details: K1, 72 h, read-out: ED50 (the source's name)
# In short: (§1)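 Inhibitor in DMSO was added to P. falciparum culture (0.5% parasitemia, 0.5% hematocrit) in RPMI-1640 with 20% human A+ plasma. Cultures were held 48 h at 37 °C under 5% CO2/5% O2/90% N2, then pulsed with [8-3H]hypoxanthine (0.3 μCi) for 24 h more. Cells were harvested and counted by β-scintillation. Background from uninfected RBCs was subtracted, with DMSO set as 100%. ED50 was obtained by linear regression.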
# [5] = tested on: Plasmodium falciparum; assay: Inhibition of Plasmodium falciparum 3D7 growth as reduced [3H]hypoxanthine incorporation; type: functional; details: 3D7, 72 h, read-out: ED50 (the source's name)
# In short: as §1
# [6] = AUC in mouse at 50 mg/kg, po; type: ADME, organism-based; set-up: dose 50 mg/kg, route oral; details: plasma
# In short: (§2)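 Oral gavage at 50 mg/kg in 90% saline, 3% ethanol, 7% Tween; inhibitor concentration in plasma followed over 5 h. Values are averages of three animals per species (mice or rats). Reported parameters are AUC, Cmax, Tmax and elimination t1/2.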
# [7] = Cmax in mouse at 50 mg/kg, po; type: ADME, organism-based; set-up: dose 50 mg/kg, route oral; details: in vivo
# In short: as §2
# [8] = Half life in mouse at 50 mg/kg, po; type: ADME, organism-based; set-up: dose 50 mg/kg, route oral; details: in vivo, read-out: beta t1/2
# In short: as §2
# [9] = Tmax in mouse at 50 mg/kg, po; type: ADME, organism-based; set-up: dose 50 mg/kg, route oral; details: in vivo
# In short: as §2
# [10] = target: T1, Protein farnesyltransferase (PFT) (Plasmodium falciparum); assay: Selectivity for inhibition of Plasmodium falciparum PFT over rat PFT; type: protein-complex assay
# [11] = species on record: Mus musculus; assay: Half life in mouse liver microsome; type: ADME; details: microsomes
# In short: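 Pooled female liver microsomes were preincubated at 37 °C for 10 min in phosphate buffer with MgCl2, EDTA, an NADPH regenerating system and glucose-6-phosphate dehydrogenase. Inhibitor was then added in DMSO. Samples were quenched with acetonitrile plus internal standard at set time points and frozen at −20 °C. Parent and metabolites were quantified by LC/MS to give t1/2.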
# [12] = Apparent permeability in Caco-2 cells; type: ADME, cell-based; details: human
inhibition [1] [%],inhibition [2] [%],Compound,other results
81,96,Cn1cnc(S(=O)(=O)N(CCN(Cc2cncn2C)c2ccc(C#N)cc2)CC2CCN(C(=O)OC(C)(C)C)CC2)c1,–
5,5,Cn1cnc(S(=O)(=O)N(CCN(Cc2cncn2C)c2ccc(C#N)cc2)CC2CCNCC2)c1,–
11,56,Cn1cnc(S(=O)(=O)N(CCN(Cc2cncn2C)c2ccc(C#N)cc2)CCn2cccc2)c1,–
45,54,Cc1ccc(CN(CCN(Cc2cncn2C)c2ccc(C#N)cc2)S(=O)(=O)c2cn(C)cn2)cc1,–
–,32,Cn1cnc(S(=O)(=O)N(CCN(Cc2c[nH]cn2)c2ccccc2)Cc2ccccc2)c1,–
37,74,Cn1cnc(S(=O)(=O)N(CCN(Cc2cncn2C)c2ccc(C#N)cc2)Cc2cccc(-n3cccc3)c2)c1,EC50 [4]: 4000 nM; EC50 [5]: 2500 nM
45,89,Cn1cnc(S(=O)(=O)N(CCN(Cc2cncn2C)c2ccc(C#N)cc2)Cc2cccc(C#N)c2)c1,EC50 [4]: 1800 nM; EC50 [5]: 350 nM
17,74,Cn1cncc1CN(CCN(Cc1ccccc1)S(=O)(=O)c1cccs1)c1ccc(C#N)cc1,–
39,85,Cn1cnc(S(=O)(=O)N(CCN(Cc2cncn2C)c2ccc(C#N)cc2)Cc2ccc(-n3cccc3)cc2)c1,–
–,0,CN(C)c1cccc2c(S(=O)(=O)N(CCN(Cc3c[nH]cn3)c3ccccc3)Cc3ccccc3)cccc12,–
1,42,C=CCN(CCN(Cc1cncn1C)c1ccc(C#N)cc1)S(=O)(=O)c1cn(C)cn1,–
6,77,C=C(C)CN(CCN(Cc1cncn1C)c1ccc(C#N)cc1)S(=O)(=O)c1cn(C)cn1,–
57,92,CC(C)C(=O)N1CCC(CN(CCN(Cc2cncn2C)c2ccc(C#N)cc2)S(=O)(=O)c2cn(C)cn2)CC1,–
74,96,Cn1cnc(S(=O)(=O)N(CCN(Cc2cncn2C)c2ccc(C#N)cc2)CC2CCN(c3ncccn3)CC2)c1,–
–,7,O=S(=O)(c1ccccc1)N(CCN(Cc1c[nH]cn1)c1ccccc1)Cc1ccccc1,–

# The remaining lines, values behind:
Compound,inhibition [1] [%],inhibition [2] [%],other results
Cn1cnc(S(=O)(=O)N(CCN(Cc2cncn2C)c2ccc(C#N)cc2)Cc2cccnc2)c1,18,74,–
Cn1cnc(S(=O)(=O)N(CCN(Cc2cncn2C)c2ccc(C#N)cc2)CC(=O)NC(C)(C)C)c1,4,6,IC50 [3]: > 1000 nM
Cn1cncc1CN(CCN(Cc1ccccc1)S(=O)(=O)c1cccc2cccnc12)c1ccc(C#N)cc1,14,35,–
Cc1cccc(CN(CCN(Cc2cncn2C)c2ccc(C#N)cc2)S(=O)(=O)c2cn(C)cn2)c1,61,94,EC50 [4]: 1000 nM; EC50 [5]: 300 nM
O=S(=O)(c1cccc2cccnc12)N(CCN(Cc1c[nH]cn1)c1ccccc1)Cc1ccccc1,–,0,–
Cn1cnc(S(=O)(=O)N(CCN(Cc2cncn2C)c2ccc(C#N)cc2)Cc2ccccc2)c1,86,98,EC50 [4]: 367 nM; AUC [6]: 1.87 µM·h; Cmax [7]: 740 nM; half-life [8]: 95.9 min; Tmax [9]: 30 min
Cc1ccccc1CN(CCN(Cc1cncn1C)c1ccc(-c2ccccc2)cc1)S(=O)(=O)c1cn(C)cn1,49,85,EC50 [4]: 2600 nM; IC50 [3]: 8 nM
Cn1cnc(S(=O)(=O)N(CCN(Cc2cncn2C)c2ccc(C#N)cc2)Cc2ccccn2)c1,64,93,IC50 [3]: 2.1 nM
Cn1cnc(S(=O)(=O)N(CCN(Cc2cncn2C)c2ccc(C#N)cc2)Cc2ccncc2)c1,22,62,–
Cn1cncc1CN(CCN(Cc1ccccc1)S(=O)(=O)c1ccccc1)c1ccc(C#N)cc1,18,69,IC50 [3]: 8.9 nM; Selectivity ratio [10]: 1.5
Cn1cnc(S(=O)(=O)N(CCN(Cc2c[nH]cn2)c2ccc(Br)cc2)Cc2ccccc2)c1,–,80,–
Cn1cnc(S(=O)(=O)N(CCN(Cc2cncn2C)c2ccc(C#N)cc2)Cc2ccc(C#N)cc2)c1,24,48,IC50 [3]: 95 nM; Selectivity ratio [10]: 3.7
Cn1cnc(S(=O)(=O)N(CCN(Cc2cncn2C)c2ccc(C#N)cc2)Cc2ccc(-c3ccccc3)cc2)c1,10,19,IC50 [3]: 240 nM; Selectivity ratio [10]: 3.7; T1/2 [11]: 3 min
CN(C)c1cccc2c(S(=O)(=O)N(CCN(Cc3cncn3C)c3ccc(C#N)cc3)Cc3ccccc3)cccc12,6,29,IC50 [3]: 55 nM; Selectivity ratio [10]: 3.3
CC(=O)N(CCN(Cc1cncn1C)c1ccc(C#N)cc1)Cc1ccccc1,0,56,–
Cn1cnc(S(=O)(=O)N(CCN(Cc2cncn2C)c2ccc(Br)cc2)Cc2ccccn2)c1,–,–,IC50 [3]: 1.9 nM; Selectivity ratio [10]: 44
Cn1cnc(S(=O)(=O)N(CCN(Cc2cncn2C)c2ccc(C#N)cc2)CC2CCOCC2)c1,28,84,–
Cn1cncc1CN(CCN(Cc1ccccc1)S(=O)(=O)c1ccccn1)c1ccc(C#N)cc1,64,95,Tmax [9]: 30 min
CC(C)C(=O)N(CCN(Cc1cncn1C)c1ccc(C#N)cc1)Cc1ccccc1,0,61,–
CC(=O)N1CCC(CN(CCN(Cc2cncn2C)c2ccc(C#N)cc2)S(=O)(=O)c2cn(C)cn2)CC1,8,44,–
O=S(=O)(c1cccs1)N(CCN(Cc1c[nH]cn1)c1ccccc1)Cc1ccccc1,–,5,–
O=S(=O)(c1ccc2ccccc2c1)N(CCN(Cc1c[nH]cn1)c1ccccc1)Cc1ccccc1,–,0,–
Cn1cnc(S(=O)(=O)N(CCN(Cc2cncn2C)c2ccc(C#N)cc2)CC2CCCCC2)c1,63,93,IC50 [3]: 4.5 nM; Selectivity ratio [10]: 1.7; Papp [12]: 1.5 ×10⁻⁶ cm/s
C=C(Br)CN(CCN(Cc1cncn1C)c1ccc(C#N)cc1)S(=O)(=O)c1cn(C)cn1,25,80,–
Cn1cnc(S(=O)(=O)N(CCN(Cc2cncn2C)c2ccc(Br)cc2)Cc2ccccc2)c1,70,95,IC50 [3]: 2 nM
Cn1cnc(S(=O)(=O)N(CCN(Cc2cncn2C)c2ccc(C#N)cc2)Cc2cccc(-c3ccccc3)c2)c1,56,93,–
